Values after ≈ are worked out from the molar mass of the structure shown.
Experiments:
[1] = Antioxidant activity assessed as inhibition of DPPH radical formation after 30 mins; type: functional
Outline: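 Test compound at […] mixed 1:1 with […], kept dark at room temperature 30 min, absorbance read at 517 nm. Ascorbic acid as positive control, DMSO as blank. % scavenging taken against a no-compound control. IC50 by linear regression of the dose-response, in mg/mL, mean ± SD of three replicates.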

[2] = Antioxidant activity in PBS buffer assessed as NO scavenging activity after 90 mins in presence of sodium nitroprusside by Griess assay; type: functional
Outline: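 Test compound at […] mixed 1:1 with 10 mM sodium nitroprusside in PBS pH 7.4, held 90 min at room temperature. Equal volume of Griess reagent (1% sulphanilamide, 0.1% naphthyl ethylene diamine in 2.5% […]) added, absorbance at 546 nm. Ascorbic acid as positive control, DMSO as blank. IC50 by linear regression, mg/mL, mean ± SD of three.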

[3] = Inhibition of soybean 15-LOX using arachidonic acid or linoleic acid as substrate preincubated with enzyme followed by substrate addition up to 5 mins by chromogenic method; set-up: species or system Glycine max
Outline: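 Kit-based assay: soybean LOX pre-mixed with test compound ([…], in DMSO), started with arachidonic or linoleic acid, shaken at least 5 min. Chromogen added to stop and develop, absorbance at 490–500 nm. Quercetin as positive control, DMSO as 100% activity, buffer as blank. IC50 from non-linear dose-response of % inhibition.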

[4] = Antioxidant activity assessed as superoxide dismutase-like activity by measuring inhibition of xanthine oxidase-induced superoxide anion level measured ever 30 secs for 5 mins by NBT reduction assay; type: functional
Outline: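 Kit-based assay at room temperature in cuvettes: reaction buffer, xanthine and NBT, then test compound ([…]), then xanthine oxidase. A550 read every 30 s from 30 s to 5 min 30 s. Rate per minute compared with a negative control gives % inhibition. IC50 from non-linear dose-response, mean ± SEM of three. Ascorbic acid as reference.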

Glycine max = experiment: Potency index, ratio of quercetin IC50 to compound IC50 for inhibition of soybean 15-LOX
[5] = Potency index, ratio of ascorbic acid IC50 to compound IC50 for antioxidant activity assessed as superoxide dismutase-like activity by measuring inhibition of xanthine oxidase-induced superoxide anion level; type: functional
[6] = Potency index, ratio of ascorbic acid IC50 to compound IC50 for antioxidant activity assessed as inhibition of DPPH radical; type: functional
[7] = Potency index, ratio of ascorbic acid IC50 to compound IC50 for antioxidant activity in PBS buffer assessed as NO scavenging activity; type: functional

Structure (SMILES) | IC50 [1] | IC50 [2] | IC50 [3] | IC50 [4] | Ratio IC50 (Glycine max) | Ratio IC50 [5] | Ratio IC50 [6] | Ratio IC50 [7]
c1ccc(-c2[nH]c3ccccc3c2C2CC(c3cccnc3)=NO2)cc1 (configuration not stated) | 60.7 µg/mL (≈ 179 µM) | 116.7 µg/mL | 6.71 µM | 3.54 µM | – | – | – | –
O=C(c1ccccc1)N1N=C(c2cccnc2)CC1c1c(-c2ccccc2)[nH]c2ccccc12 (configuration not stated) | 48.21 µg/mL (≈ 109 µM) | 50.33 µg/mL | 7.23 µM | 4.62 µM | – | – | – | –
CN1N=C(c2ccncc2)CC1c1c(-c2ccccc2)[nH]c2ccccc12 (configuration not stated) | 33.1 µg/mL (≈ 93.9 µM) | 37.1 µg/mL | 9.32 µM | 5.41 µM | – | – | – | –
O=c1c(O)c(-c2ccc(O)c(O)c2)oc2cc(O)cc(O)c12 [QUERCETIN] | – | – | 6.87 µM | – | – | – | – | –
c1ccc(-c2[nH]c3ccccc3c2C2CC(c3ccncc3)=NN2)cc1 (configuration not stated) | 15.83 µg/mL (≈ 46.8 µM) | 20.99 µg/mL | 6.54 µM | 3.24 µM | – | – | – | –
c1ccc(-c2[nH]c3ccccc3c2C2CC(c3cccs3)=NO2)cc1 (configuration not stated) | 117.5 µg/mL (≈ 341 µM) | 233.4 µg/mL | 7.51 µM | 4.26 µM | – | – | – | –
CC(=O)N1N=C(c2ccncc2)CC1c1c(-c2ccccc2)[nH]c2ccccc12 (configuration not stated) | 98.54 µg/mL (≈ 259 µM) | 29.14 µg/mL | 8.74 µM | 5.47 µM | – | – | – | –
O=C(c1ccccc1)N1N=C(c2ccncc2)CC1c1c(-c2ccccc2)[nH]c2ccccc12 (configuration not stated) | 107.32 µg/mL (≈ 243 µM) | 52.54 µg/mL | 5.14 µM | 4.27 µM | – | – | – | –
CC(=O)N1N=C(c2cccnc2)CC1c1c(-c2ccccc2)[nH]c2ccccc12 (configuration not stated) | 37.97 µg/mL (≈ 99.8 µM) | 29.8 µg/mL | 4.56 µM | 2.57 µM | – | – | – | –

Continued by falling IC50 [4], values first:

IC50 [1] | IC50 [2] | IC50 [3] | IC50 [4] | Ratio IC50 (Glycine max) | Structure (SMILES) | Ratio IC50 [5] | Ratio IC50 [6] | Ratio IC50 [7]
18.3 µg/mL (≈ 53.3 µM) | 24.04 µg/mL | 9.41 µM | 6.51 µM | – | c1ccc(-c2[nH]c3ccccc3c2C2CC(c3cccs3)=NN2)cc1 (configuration not stated) | – | – | –
23.4 µg/mL (≈ 133 µM) | 24.5 µg/mL | – | 3.54 µM | – | O=C1O[C@H]([C@@H](O)CO)C(O)=C1O [ASCORBIC ACID] | – | – | –
59.94 µg/mL (≈ 177 µM) | 70.5 µg/mL | 4.89 µM | 1.87 µM | – | c1ccc(-c2[nH]c3ccccc3c2C2CC(c3ccncc3)=NO2)cc1 (configuration not stated) | – | – | –
13.61 µg/mL (≈ 40.2 µM) | 35.01 µg/mL | 3.84 µM | 1.78 µM | 1.8 | c1ccc(-c2[nH]c3ccccc3c2C2CC(c3cccnc3)=NN2)cc1 (configuration not stated) | 2 | 1.7 | 0.7

Reference: ChEMBL document CHEMBL4145485, “Design, synthesis, biological evaluation and docking studies of new 3-(4,5-dihydro-1H-pyrazol/isoxazol-5-yl)-2-phenyl-1H-indole derivatives as potent antioxidants and 15-lipoxygenase inhibitors” (Eur J Med Chem, 2018)
